Test results from ChEMBL document CHEMBL1133213, “Synthesis, molecular modeling and preliminary biological evaluation of 1-amino-3-phosphono-3-cyclopentene-1-carboxylic acid and 1-amino-3-phosphono-2-cyclopentene-1-carboxylic acid, two novel agonists of metabotropic glutamate receptors of group III” (Bioorg Med Chem Lett, 2000).
pEC50, pIC50: −log10 of the molar value.

Legend:
[1] = target: T1, Metabotropic glutamate receptor 4 (Homo sapiens, UniProt Q14833); assay: Agonistic activity at Metabotropic glutamate receptor 4 expressed in mammalian cells by GTPgammaS binding assay; format: cell-based
Summary of the method: (§1)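 [35S]-GTPγS binding to membranes prepared from CHO cells expressing human mGlu4a. Stimulation is normalised to that given by 1 mM L-Glu. Points are mean ± SEM of three determinations from one experiment.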

[2] = target: T1, Metabotropic glutamate receptor 4; assay: Inhibitory concentration on Human mGlu4 receptor expressed in recombinant mammalian cells by GTPgammaS binding assay; format: cell-based
[3] = target: T1, Metabotropic glutamate receptor 4; assay: Inhibition of forskolin-stimulated cAMP accumulation in CHO cells expressing hmGlu4a; format: functional, cell-based
[4] = target: T2, Metabotropic glutamate receptor 2 (Homo sapiens, UniProt Q14416); assay: Inhibitory concentration on Human mGlu2 receptor expressed in recombinant mammalian cells by GTPgammaS binding assay; format: cell-based
Summary of the method: (§2)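 [35S]-GTPγS binding assay in a CHO cell line expressing human mGlu2.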

[5] = target: T1, Metabotropic glutamate receptor 4; assay: Agonistic activity on Human mGlu4a receptor expressed in recombinant mammalian cells by GTPgammaS binding assay; Partial agonist; format: cell-based; summary of the method: as §1
[6] = target: T2, Metabotropic glutamate receptor 2; assay: Agonistic activity on Human mGlu2 receptor expressed in recombinant mammalian cells by GTPgammaS binding assay; format: cell-based; summary of the method: as §2
[7] = target: T2, Metabotropic glutamate receptor 2; assay: Inhibitory concentration on Human Metabotropic glutamate receptor 2 expressed in recombinant mammalian cells by GTPgammaS binding assay; format: cell-based; summary of the method: as §2
[8] = target: T1, Metabotropic glutamate receptor 4; assay: Agonistic activity on Human mGlu4a receptor expressed in recombinant mammalian cells by GTPgammaS binding assay; format: cell-based; summary of the method: as §1
[9] = target: T2, Metabotropic glutamate receptor 2; assay: Agonistic activity on Human Metabotropic glutamate receptor 2 expressed in recombinant mammalian cells by GTPgammaS binding assay; format: cell-based; summary of the method: as §2
[10] = target: T1, Metabotropic glutamate receptor 4; assay: Inhibition of forskolin-stimulated cAMP accumulation in CHO cells expressing hmGlu4a; No full inhibition; format: functional, cell-based

T1 sequence (Q14833 whole entry): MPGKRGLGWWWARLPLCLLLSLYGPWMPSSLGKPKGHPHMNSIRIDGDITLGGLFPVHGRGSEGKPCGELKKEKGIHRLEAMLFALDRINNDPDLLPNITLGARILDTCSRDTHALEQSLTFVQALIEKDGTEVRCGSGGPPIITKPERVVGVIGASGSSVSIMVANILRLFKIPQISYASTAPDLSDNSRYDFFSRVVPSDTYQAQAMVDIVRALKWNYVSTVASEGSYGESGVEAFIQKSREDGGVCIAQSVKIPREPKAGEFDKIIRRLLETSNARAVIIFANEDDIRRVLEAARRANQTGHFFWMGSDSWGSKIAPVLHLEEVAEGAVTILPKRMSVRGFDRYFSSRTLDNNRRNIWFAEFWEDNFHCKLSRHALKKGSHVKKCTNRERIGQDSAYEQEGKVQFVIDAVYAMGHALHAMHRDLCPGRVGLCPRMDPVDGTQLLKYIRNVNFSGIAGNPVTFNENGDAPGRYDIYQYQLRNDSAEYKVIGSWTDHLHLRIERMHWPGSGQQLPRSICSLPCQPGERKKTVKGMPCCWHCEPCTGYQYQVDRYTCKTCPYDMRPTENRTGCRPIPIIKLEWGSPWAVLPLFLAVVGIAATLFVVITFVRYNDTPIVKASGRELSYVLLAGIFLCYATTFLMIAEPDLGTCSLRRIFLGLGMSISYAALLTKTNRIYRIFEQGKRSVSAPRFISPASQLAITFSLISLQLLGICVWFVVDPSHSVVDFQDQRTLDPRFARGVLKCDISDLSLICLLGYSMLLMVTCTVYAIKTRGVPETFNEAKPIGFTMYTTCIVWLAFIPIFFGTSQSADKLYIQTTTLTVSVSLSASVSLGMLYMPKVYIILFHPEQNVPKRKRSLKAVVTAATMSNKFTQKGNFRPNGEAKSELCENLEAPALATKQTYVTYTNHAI
T2 sequence (Q14416 whole entry): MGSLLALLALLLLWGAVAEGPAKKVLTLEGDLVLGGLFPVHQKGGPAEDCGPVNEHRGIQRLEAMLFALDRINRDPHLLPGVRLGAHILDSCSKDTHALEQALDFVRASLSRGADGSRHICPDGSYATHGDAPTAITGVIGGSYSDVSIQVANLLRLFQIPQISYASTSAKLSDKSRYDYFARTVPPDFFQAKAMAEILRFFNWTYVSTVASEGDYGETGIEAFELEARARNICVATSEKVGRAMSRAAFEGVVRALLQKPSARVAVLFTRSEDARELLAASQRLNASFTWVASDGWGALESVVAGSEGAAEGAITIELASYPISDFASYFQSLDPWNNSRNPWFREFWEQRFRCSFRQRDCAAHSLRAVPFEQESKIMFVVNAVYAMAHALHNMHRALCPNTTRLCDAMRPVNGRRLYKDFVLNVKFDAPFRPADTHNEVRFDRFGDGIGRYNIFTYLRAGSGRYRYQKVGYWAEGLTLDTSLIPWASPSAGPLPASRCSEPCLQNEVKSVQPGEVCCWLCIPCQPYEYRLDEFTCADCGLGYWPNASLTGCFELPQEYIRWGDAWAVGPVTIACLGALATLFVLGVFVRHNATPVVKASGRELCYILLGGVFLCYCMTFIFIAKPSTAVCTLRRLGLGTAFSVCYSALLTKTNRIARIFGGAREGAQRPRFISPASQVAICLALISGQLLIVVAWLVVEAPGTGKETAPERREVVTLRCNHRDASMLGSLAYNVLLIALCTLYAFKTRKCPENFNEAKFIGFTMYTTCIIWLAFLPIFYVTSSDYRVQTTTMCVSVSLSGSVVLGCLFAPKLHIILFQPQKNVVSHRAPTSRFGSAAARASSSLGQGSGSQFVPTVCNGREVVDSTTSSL

## N[C@]1(C(=O)O)C[C@@H]1CP(=O)(O)O
[1]
  pEC50: 6.24

## NC1(C(=O)O)C=C(P(=O)(O)O)CC1 (stereo unspecified)
[2]
  pIC50: < 4.00
[3]
  pEC50: < 4.52
  pIC50: < 4.00
[4]
  pIC50: < 3.70
[5]
  pEC50: < 4.52
[6]
  pEC50: < 3.52

## N[C@@H](COP(=O)(O)O)C(=O)O [DEXFOSFOSERINE]
[1]
  pEC50: 6.00

## NC1(C(=O)O)CC=C(P(=O)(O)O)C1 (stereo unspecified)
[7]
  pIC50: < 3.52
[2]
  pIC50: < 4.00
[8]
  pEC50: 4.77
[9]
  pEC50: < 3.52
[3]
  pIC50: < 4.00
[10]
  pEC50: ~4.52

## NC(C(=O)O)c1ccc(P(=O)(O)O)cc1 (stereo unspecified)
[1]
  pEC50: 5.33

## N[C@@]1(C(=O)O)CCC(P(=O)(O)O)C1 (single isomer, unassigned)
[1]
  pEC50: 4.57

## NC1(C(=O)O)C[C@@H](C(=O)O)[C@H](C(=O)O)C1
[1]
  pEC50: 5.05

## N[C@]1(C(=O)O)C[C@H]1CP(=O)(O)O
[1]
  pEC50: 5.10

## N[C@@]1(C(=O)O)C[C@H](C(=O)O)[C@H](C(=O)O)C1
[1]
  pEC50: 5.15

## N[C@@]1(C(=O)O)CC[C@H](P(=O)(O)O)C1
[1]
  pEC50: 4.07

## N[C@@H](CCP(=O)(O)O)C(=O)O
[1]
  pEC50: 6.30
